Screening results from PubChem BioAssay.
TRPC6 act: activators of mouse TRPC6 channel; B-score at 10 µM; hit rate 0.13% among 310,000; Q61143; HEK293-TRPC6 membrane potential dye fluorescence; active compounds read high; AID 2550;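 active = B-score of the integrated fluorescence ratio above library mean plus 3 SD, and starting fluorescence ratio within library mean plus 5 SD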;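 note: higher score means more depolarization so channel activation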
TRPC4 potent: TRPC4 (mouse) allosteric potentiation. Q9QUQ5. hit rate 0.42% among 310,000. B-score at 10 µM. AID 2227. HEK293 TRPC4beta/mu-opioid, DAMGO EC20, Fluo-4 Ca2+ flux; active compounds read high;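 active = B-score of calcium response area above 5 SD of library B-scores, with initial fluorescence ratio within 5 SD of library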;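 note: B-score of integrated fluorescence ratio over time as area under calcium response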
TRPC4 agonist: activators of mouse TRPC4 channel; B-score at 10 µM; Q9QUQ5; AID 2237; HEK293 TRPC4beta/mu-opioid, Fluo4 calcium fluorescence; active compounds read high; hit rate 0.49% among 310,000;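 active = B-score above 5 SD of library B-scores, and initial fluorescence ratio not above library mean plus 5 SD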;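 note: positive B-score marks a calcium rise read as TRPC4 activation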
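Assay system – TRPC4beta and mu-opioid receptor HEK293 stable cells · Measured by – Fluo4 fluorescence, kinetic · Schedule – dye loading 45 min room temperature, 110 s kinetic read · Read-out – B-scored integrated calcium fluorescence ratio · Controls – buffer and maximal DAMGO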
TRPC4 block: TRPC4 (mouse) channel inhibition. Q9QUQ5. HEK293 TRPC4beta/mu-opioid, DAMGO-evoked Fluo4 calcium flux; active compounds read low. B-score at 10 µM. hit rate 0.39% among 300,000. AID 2247;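 active = B-score over 3 SD under the library average, no early fluorescence shift, positive overall ratio signal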
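material = TRPC4beta/mu-opioid receptor HEK293 cell line | probe or stimulus = sequential submaximal and maximal DAMGO stimulation | compound dosing = one concentration per compound | measured by = Fluo4 Ca2+ flux fluorescence | evaluation = integrated fluorescence ratio relative to baseline, converted to per-well B score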
TRPC6 inh: mouse TRPC6 channel inhibition | B-score at 10 µM | AID 2553 | Q61143 | HEK293-TRPC6, membrane potential dye, ACh-evoked depolarization; active compounds read low | hit rate 1.1% among 310,000;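 active = B-score under library mean minus 3 SD, initial fluorescence not abnormally high, positive integrated signal ratio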;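 note: B-score derived from integrated fluorescence ratio over the kinetic read; more negative B-score means stronger inhibition of depolarization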
TRPC4 sel inh 2: second selectivity test of TRPC6 inhibitors: effect on mouse TRPC4; shares compounds with TRPC6 inh; hit rate 42% among 920; inhibition, % at 10 µM; HEK293 TRPC4/MOR, membrane potential dye fluorescence; channel activated by saturating DAMGO dose;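 active = compounds whose fluorescence signal differed from control wells by over 3 SD, either direction, in both duplicate plates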
TRPC4 spec: tests whether TRPC6 inhibitors also affect mouse TRPC4; HEK293 TRPC4/mu-opioid, membrane potential fluorescence; activity change, negative = inhibition, % at 10 µM; AID 2777; hit rate 61% among 920; shares compounds with TRPC6 inh;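 active = rise or fall in signal beyond 3 SD of buffer-only wells in both replicate plates, either sign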;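 note: integrated kinetic ratio of fluorescence range over baseline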
HEK293 MPD ctr 2-1: second counter-screen for TRPC6 inhibitors: parental HEK293 cells | AID 2779 | parental HEK293 membrane potential dye fluorescence; maximal acetylcholine challenge after compound addition | signal change vs control, % at 10 µM | hit rate 31% among 920 | shares compounds with TRPC6 inh;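 active = membrane potential signal moving either way by over 3 SD of the maximum-effect control, in both duplicate plates, meaning non-specific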
HEK293 MPD ctr-1: checks TRPC6 inhibitor effects in parental HEK293 cells; shares compounds with TRPC6 inh; parental HEK293 membrane potential dye fluorescence; membrane potential signal change, % at 10 µM; hit rate 60% among 920; AID 2780;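 active = membrane potential signal shifting up or down by more than 3 SD of buffer-only wells, on both duplicate plates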
HEK293 MPD ctr-2: checks TRPC6 modulator effects in parental HEK293 cells. membrane potential dye fluorescence. hit rate 51% among 2,400. AID 488924. shares compounds with TRPC6 inh. membrane potential signal change, % at 10 µM;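 active = membrane potential signal moves up or down beyond 5 SD from buffer-only wells, on both duplicate plates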
HEK293 MPD ctr 2-2: second counter-screen for TRPC6 modulators: effect in parental HEK293 cells; membrane potential dye fluorescence; after compound, maximal acetylcholine stimulation; AID 488926; shares compounds with TRPC6 inh; inhibition, % at 10 µM; hit rate 14% among 2,400;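 active = membrane potential signal drops by more than 5 SD from the mean control signal, in both duplicate plates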;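 note: plate controls were acetylcholine ECmax control wells for no effect and buffer only wells for full effect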
TRPC4/MOR mod: mouse TRPC4 off-target activity of TRPC6 modulators; shares compounds with TRPC6 inh; percent change from control (negative = decrease, positive = increase), % at 10 µM; HEK293 TRPC4/mu-opioid, membrane potential fluorescence; AID 488927; hit rate 69% among 2,400;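 active = membrane potential signal moved up or down beyond 5 SD of buffer control wells, in both duplicate plates, actives on both sides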;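 note: plate controls were assay buffer wells for no effect and DAMGO maximal-effect wells for full effect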
TRPC4 ctr inh 2: mouse TRPC4 off-target activity of TRPC6 modulators, second screen; shares compounds with TRPC6 inh; HEK293 TRPC4/mu-opioid, membrane potential dye fluorescence; stimulated with maximal-effect DAMGO; inhibition, % at 10 µM; hit rate 55% among 2,400;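 active = drop in membrane potential signal beyond 5 SD of the control wells in both duplicate plates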;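 note: TRPC4 counter screen for TRPC6 hits run under conditions tuned for TRPC6 not TRPC4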
TRPC6 inh conf: mouse TRPC6 inhibitor confirmation. shares compounds with TRPC6 inh. HEK293-TRPC6, membrane potential dye, ACh-evoked depolarization. inhibition, % at 10 µM. hit rate 43% among 3,300. AID 488960;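 active = fluorescence ratio falls more than 5 SD below the full-stimulation control mean, in both duplicate runs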;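 note: integrated fluorescence ratio of peak minus minimum over baseline after agonist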
TRPC6 act conf: confirmation of mouse TRPC6 activators. shares compounds with TRPC6 inh. HEK293-TRPC6 membrane potential dye fluorescence, FDSS. activation, % at 10 µM. hit rate 11% among 2,800;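 active = ratio signal rise beyond 5 SD above unstimulated control wells' mean, seen in both duplicate runs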;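 note: plate controls were buffer EC0 wells for no effect and acetylcholine ECmax response for full effect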
* = called active by the depositor. In the library only some 2.3% were active in any assay of this set; here they are far more common.

Screening COc1ccc(NS(=O)(=O)c2ccc3c(c2)CCN3C(=O)CCC(=O)O)cc1OC returned TRPC6 act inactive, TRPC4 potent inactive, TRPC4 agonist inactive, TRPC4 block inactive and TRPC6 inh inactive.
Cc1ccc(N(CC(=O)NCc2ccccc2)C(=O)CCC(=O)Nc2ccccn2)cc1C was read as TRPC6 act inactive, TRPC4 potent inactive, TRPC4 agonist inactive, TRPC4 block inactive and TRPC6 inh inactive.
O=C(/C=C/c1ccc(N2CCC(c3ccccc3)=N2)cc1)c1ccccc1 was read as TRPC6 act 15*, TRPC4 potent inactive, TRPC4 agonist inactive, TRPC4 block inactive, TRPC6 inh inactive, HEK293 MPD ctr-2 350%*, HEK293 MPD ctr 2-2 inactive, TRPC4/MOR mod 80%*, TRPC4 ctr inh 2 inactive, TRPC6 inh conf inactive and TRPC6 act conf 46%*.
Screening CN(C)c1ccc(CNc2ccc3c(c2)ncn3C(C)(C)C)cc1 returned TRPC6 act inactive, TRPC4 potent inactive, TRPC4 agonist inactive, TRPC4 block inactive and TRPC6 inh inactive.
For O=C(COC(=O)c1cccnc1Cl)NCc1cccs1 the results were TRPC6 act inactive, TRPC4 potent inactive, TRPC4 agonist inactive, TRPC4 block inactive and TRPC6 inh inactive.
Screening Cn1c(SCC(=O)Nc2sc3c(c2C#N)CCC3)nnc1C1COc2ccccc2O1 (configuration not stated) returned TRPC6 act inactive, TRPC4 potent inactive, TRPC4 agonist inactive, TRPC4 block inactive, TRPC6 inh -11*, TRPC4 sel inh 2 inactive, TRPC4 spec inactive, HEK293 MPD ctr 2-1 inactive, HEK293 MPD ctr-1 inactive and TRPC6 inh conf 63%*.
`Cc1ccccc1NC(=S)NCc1ccccc1` gave TRPC6 act inactive, TRPC4 potent inactive, TRPC4 agonist inactive, TRPC4 block inactive and TRPC6 inh inactive.
O=C(O)c1ccc(Cl)c(S(=O)(=O)N(Cc2ccccc2)c2ccc(F)cc2)c1 was read as TRPC6 act 17*, TRPC4 potent inactive, TRPC4 agonist inactive, TRPC4 block inactive, TRPC6 inh inactive, HEK293 MPD ctr-2 140%*, HEK293 MPD ctr 2-2 inactive, TRPC4/MOR mod 22%*, TRPC4 ctr inh 2 inactive, TRPC6 inh conf inactive and TRPC6 act conf 144%*.
